A selection: hits, their analogues and other compounds. The true share with any hit is near 1.9%.
LEDGF integ inh: blocks HIV-1 LEDGF/p75-dependent DNA integration | TR-FRET IN-LEDGF/p75 DNA integration, Eu/Cy5 | inhibition, % at 3.7 µM | 370,000 tested, 0.64% active;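 active means inhibition above the screen-wide mean plus 3 SD, cut at about 13% in these data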;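 further: signal is the Cy5 over europium emission ratio at 671 and 618 nm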
UHRF1 binding: blocks human UHRF1 binding to methylated DNA; Q96T88; UHRF1 binding to methylated oligo, TR-FRET; inhibition, % at 4.4 µM; 370,000 tested, 0.75% active; AID 687016; in the data active means inhibition above about 21%;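 further: UHRF1 SRA domain binding a hemimethylated CpG hairpin DNA probe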
Rin1 Abl inh: inhibitors of human Rin1-Abl protein interaction; P00519+Q13671; TR-FRET Rin1/Abl binding, biochemical; inhibition, % at 7.35 µM; 360,000 tested, 0.4% active; in the data active means inhibition above about 5%, passing the limit was not always enough
Target sequence (P00519 whole entry, looked up): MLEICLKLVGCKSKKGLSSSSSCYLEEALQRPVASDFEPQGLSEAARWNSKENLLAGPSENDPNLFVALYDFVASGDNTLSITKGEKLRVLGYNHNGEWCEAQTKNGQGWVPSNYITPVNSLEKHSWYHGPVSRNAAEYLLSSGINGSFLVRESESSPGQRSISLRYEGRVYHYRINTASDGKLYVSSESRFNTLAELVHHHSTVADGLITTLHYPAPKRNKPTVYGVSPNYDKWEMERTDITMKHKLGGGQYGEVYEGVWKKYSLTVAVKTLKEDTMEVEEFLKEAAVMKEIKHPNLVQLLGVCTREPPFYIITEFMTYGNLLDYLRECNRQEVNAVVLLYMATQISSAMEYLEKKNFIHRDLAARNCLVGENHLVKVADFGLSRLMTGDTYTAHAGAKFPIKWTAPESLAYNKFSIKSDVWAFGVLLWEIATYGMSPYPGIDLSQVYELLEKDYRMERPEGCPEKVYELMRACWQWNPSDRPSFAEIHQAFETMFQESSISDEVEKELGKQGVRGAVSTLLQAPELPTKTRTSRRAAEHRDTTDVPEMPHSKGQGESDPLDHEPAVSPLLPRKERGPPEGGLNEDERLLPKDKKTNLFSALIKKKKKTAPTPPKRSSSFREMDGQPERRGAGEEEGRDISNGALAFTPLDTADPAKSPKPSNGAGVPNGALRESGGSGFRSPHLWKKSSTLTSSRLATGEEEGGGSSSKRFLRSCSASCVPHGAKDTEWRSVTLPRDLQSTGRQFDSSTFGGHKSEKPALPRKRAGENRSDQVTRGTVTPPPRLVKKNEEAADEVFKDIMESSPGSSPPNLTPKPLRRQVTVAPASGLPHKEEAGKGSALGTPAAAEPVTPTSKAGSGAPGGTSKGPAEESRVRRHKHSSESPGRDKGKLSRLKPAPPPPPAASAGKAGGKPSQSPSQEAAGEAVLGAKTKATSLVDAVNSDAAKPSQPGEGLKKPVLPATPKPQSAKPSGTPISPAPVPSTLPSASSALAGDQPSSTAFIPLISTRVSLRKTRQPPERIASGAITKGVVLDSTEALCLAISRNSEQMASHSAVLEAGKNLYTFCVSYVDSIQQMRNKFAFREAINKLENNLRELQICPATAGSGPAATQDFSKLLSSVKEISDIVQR
Target sequence (Q13671 whole entry, looked up): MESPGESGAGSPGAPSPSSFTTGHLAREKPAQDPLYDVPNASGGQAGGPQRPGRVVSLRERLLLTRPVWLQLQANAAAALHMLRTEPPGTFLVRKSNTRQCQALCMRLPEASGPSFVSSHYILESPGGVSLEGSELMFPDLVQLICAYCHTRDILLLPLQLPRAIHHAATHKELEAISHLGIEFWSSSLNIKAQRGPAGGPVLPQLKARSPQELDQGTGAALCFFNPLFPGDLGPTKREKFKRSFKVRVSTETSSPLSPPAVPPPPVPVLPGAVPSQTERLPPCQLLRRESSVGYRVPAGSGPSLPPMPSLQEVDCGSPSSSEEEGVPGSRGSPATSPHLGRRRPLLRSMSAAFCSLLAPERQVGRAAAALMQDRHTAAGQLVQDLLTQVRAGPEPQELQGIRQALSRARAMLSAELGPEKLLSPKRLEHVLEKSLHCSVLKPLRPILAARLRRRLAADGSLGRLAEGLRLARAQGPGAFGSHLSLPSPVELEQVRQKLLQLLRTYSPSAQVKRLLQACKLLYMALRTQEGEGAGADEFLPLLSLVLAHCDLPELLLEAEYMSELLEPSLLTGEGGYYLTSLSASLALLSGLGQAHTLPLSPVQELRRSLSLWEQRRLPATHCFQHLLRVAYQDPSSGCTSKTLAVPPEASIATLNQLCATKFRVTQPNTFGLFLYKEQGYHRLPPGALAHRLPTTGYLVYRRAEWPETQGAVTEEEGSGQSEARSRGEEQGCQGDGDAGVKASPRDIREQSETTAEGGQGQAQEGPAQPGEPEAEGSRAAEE
TDP2 absorb: TDP2 (human) inhibition, absorbance primary screen; 370,000 tested, 0.34% active; recombinant TDP2, T5PNP hydrolysis, p-nitrophenol absorbance 415 nm; O95551; AID 720702; inhibition, % at 12.8 µM;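 active means inhibition above the mean of all tested compounds plus 3 SD, set per campaign, cut at about 25% in these data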
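test system = human TDP2 enzyme | input = TDP2 enzyme at 120 nM final | medium = 50 mM Tris-HCl pH 7.5 with Mg2+, KCl, DTT, BSA | also added = T5PNP substrate, 5 mM | times = 2 h at 37 °C | technique = epi absorbance | benchmarks = high control without enzyme, low control DMSO plus TDP2 | replication = each compound tested once, singlicate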
MBD2 inh: MBD2-methylated oligo binding inhibition. Q9UBB5. TR-FRET, MBD2 binding to methylated oligonucleotide. inhibition, % at 4.4 µM. 370,000 tested, 0.31% active. AID 686964; in the data active means inhibition above about 13%
A number is an active result; . = inactive; / = not tested or not shown.

SMILES | LEDGF integ inh | UHRF1 binding | Rin1 Abl inh | TDP2 absorb | MBD2 inh
Fc1ccc(CSc2nnc(CN3CCOCC3)n2-c2ccccc2)c(Cl)c1 | . | 42.9 | . | . | .
COc1ccc(CNC(=O)c2sc(=O)n(Cc3cc(C(C)=O)ccc3OC)c2C)cc1 | . | 22 | . | . | .
CCOc1ccccc1NC(=O)N1CCC(NC(=O)c2ccccc2C)CC1 | . | . | . | . | .
CN1CCN(C2CN(Cc3cn(Cc4ccc(C(F)(F)F)cc4)nn3)S(=O)(=O)C2)CC1 (configuration not stated) | . | 25 | / | . | .
CCOC(=O)[C@]12CCC=C1N(CCC1=CCCCC1)C(=O)[C@H](CC(=O)N1CCC(c3ccccc3)CC1)C2 | . | . | / | . | .
CC1=CC(c2ccccc2)n2nnnc2N1 (configuration not stated) | . | 35.4 | . | . | .
CC1(c2nnnn2Cc2ccccc2)CN(S(C)(=O)=O)CC(=O)N1Cc1cccs1 (configuration not stated) | . | . | / | . | .
Cc1cccc(-c2cccc3c4c([nH]c23)[C@@H]2C[C@H](N(C)C(=O)Nc3ccccc3C)[C@H]([C@H](C)O)CN2CC4)c1 | . | . | / | . | .
CN(C)c1ccc(C=c2c3ccccc3n3c2c2c([n+]3C)CCCC2)cc1 | . | 38.3 | . | . | .
CC(C)n1nnnc1C1(C)CN(S(C)(=O)=O)CC(=O)N1Cc1cccc(C(F)(F)F)c1 (configuration not stated) | . | . | / | . | .
COc1ccc(-c2sc3cc(OC)c(OC)cc3c2C#CCO)cc1 | . | 21.9 | . | . | .
Cc1ccc(S(=O)(=O)N2CCCC(C(=O)NCc3ccco3)C2)cc1 (configuration not stated) | . | . | / | . | .
CCCCCCOc1ccc(N2C(=O)CC(N3CCC(C(=O)OCC)CC3)C2=O)cc1 (configuration not stated) | . | 43.0 | . | . | .
COc1ccc(NC(=O)CSc2nnc(-c3ccco3)n2N)cc1Cl | . | 22 | . | . | .
Cn1c(CN2CCCC2)c(C#N)c2ccccc21 | . | 65 | . | . | .
COc1ccccc1Cc1c(C(C)(C)C)nc2ccc(C)cn12 | . | 23 | . | . | .
CCOC(=O)C1=NOC(C(=O)NC2CCCC2)(C(=O)c2ccc(OC)cc2)C1 (configuration not stated) | . | . | / | . | .
COc1cc(N=C2C(=O)N3CCCc4cccc2c43)cc(OC)c1 | . | . | . | . | .
C=CCN1[C@@H](C)COc2cccc(N3CCCC3)c2S1(=O)=O | . | . | / | . | .
CCCCCCCCN1C(=O)[C@@H](CC(=O)N2CCC(c3ccccc3)CC2)C[C@@]2(C(=O)OC)C1=C[C@H](COCc1ccccc1)O[C@@H]2C | . | . | / | . | .
COc1ccccc1NC(=S)NNC(=O)c1ccncc1 | . | 23 | . | . | .
COc1ccc(CNC(=O)CSc2nc3nc(C)cc(C)n3n2)cc1 | . | . | . | . | .
COC(=O)[C@]12C[C@H](CC(=O)NCC3CCCCC3)C(=O)N(Cc3ccc4c(c3)OCO4)C1=C[C@H](C(C)(C)C)O[C@@H]2C | . | 23 | / | . | .
COc1ccccc1Cc1c(C(C)(C)C)nc2c(C)cc(Br)cn12 | . | 23 | / | . | .
COc1ccc(-c2cc(-c3cccs3)nc(OC)c2C#N)cc1OC | . | . | . | . | .
SMILES | LEDGF integ inh | UHRF1 binding | Rin1 Abl inh | TDP2 absorb | MBD2 inh
Cc1ccc(OCc2nnc(SCC(=O)Nc3ccc(OCc4ccccc4)cc3)n2-c2ccc(Cl)cc2)cc1 | . | . | / | . | .
COc1ccc(-c2nc3cc([N+](=O)[O-])ccc3o2)cc1 | . | 21 | . | . | .
COC(=O)c1cc(C(c2ccccc2O)C2CCC(C)(C)O2)n2ccccc12 (configuration not stated) | . | . | / | . | .
COC(=O)CSc1cc(C(=O)c2nccn2C)c2ccccc2n1 | . | . | . | . | .
O=C(NCCc1c[nH]c2ccccc12)OCc1cn(-c2cccc(Cl)c2)nn1 | . | . | / | . | .
COC(=O)[C@H](C(C)C)N1CCc2nnn(Cc3ccccc3)c2-c2cc(F)ccc2S1(=O)=O | . | . | / | . | .
O=C(NCCCc1ccccc1)C1CCC(=O)N(Cc2ccc(Cl)cc2)C1 (configuration not stated) | . | 21 | . | . | .
N#CCC1(O)C(=O)Nc2ccccc21 (configuration not stated) | . | . | / | . | .
CN(Cc1ccccc1)C(=O)OCc1cn(Cc2ccc(F)cc2)nn1 | . | . | / | . | .
Cn1c(=O)oc2cc(S(=O)(=O)N3CCOCC3)ccc21 | . | . | . | . | .
Cc1cc(C)cc(NC(=O)CC23CC4CC(C2)CC(n2nnc(C)n2)(C4)C3)c1 | . | . | . | . | .
O=C(Nc1ccc(Cl)cc1)N1CCSC1=NCc1ccccc1 | . | . | . | . | .
Cc1ccc(S(=O)(=O)N2C[C@H]3C(=O)C[C@@H](c4ccccc4F)N(S(=O)(=O)c4ccc(C)cc4)[C@H]3C[C@H]2c2ccccc2F)cc1 | . | . | . | . | .
O=C(OCCCc1cc2ccccc2c(=O)o1)c1ccc(C(F)(F)F)cc1 | . | . | . | . | .
CCN(CC)CCCNC(=O)c1cc2c(-c3cccc(OC)c3)nn(C)c2s1 | . | . | . | . | .
CCOC(=O)Cc1nn(C)c(=O)c2ccccc12 | . | 26.1 | . | . | .
O=C(CN1C(=O)C2CCCCC2C1=O)OCn1nnc2ccccc2c1=O (configuration not stated) | . | . | . | . | .
O=C1/C(=C\c2ccco2)CCC/C1=C\c1ccco1 | 71.0 | 55.9 | . | . | 18.6
CSc1nnc(-c2cccc(NC(=O)c3ccccc3)c2)n1C | . | 26 | . | . | .
CCOC(=O)[C@@]12CCCC3=C1N(CCC3)C(=O)[C@H]2CC(=O)N1CCSCC1 | . | . | / | . | .
COc1ccc(NC(=O)CSc2nc3c(c(=O)n(C)c(=O)n3C)n2C)c(OC)c1 | . | . | . | . | .
CC(=O)NN1C(=O)c2ccccc2NC1c1ccccc1F (configuration not stated) | . | 62.8 | . | . | .
CCC(O)(c1ccc(NC(=O)OC(C)(C)C)cc1)c1cc(OC)cc(OC)c1 (configuration not stated) | . | . | / | . | .
Cc1ccc2c(c1)N(CCC(=O)NC1CCCCC1)C(=O)CO2 | . | 21.7 | . | . | .
Cc1ccc(CSc2nnc(-c3cc(-c4ccc(C)cc4)n[nH]3)n2N)cc1 | . | . | / | . | .
CN(C)c1oc(-c2ccc(Cl)cc2)nc1S(=O)(=O)c1ccccc1 | . | 25 | . | . | .
Cc1cc(C)cc(Cn2cc(CN3CC(N4CCN(C)CC4)CS3(=O)=O)nn2)c1 (configuration not stated) | . | 24 | / | . | .

Bioassay records as filed in PubChem BioAssay.
